Efflux pump inh: inhibitors of Candida antifungal efflux pumps expressed in yeast; S. cerevisiae Candida pump triplex, Nile Red efflux; inhibition, % at 10 µM; 0.44% of 330,000 active; AID 485275;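 active = plate passing quality check with inhibition over a set limit, or well fluorescence over plate mean plus 4 SD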;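 also: Nile Red retained in pooled yeast measured as flow cytometry median fluorescence; 0% = buffer negative control and 100% = Enniatin B positive control; higher means more Nile Red kept so more efflux inhibition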
IDE cell activ: boosts human insulin-degrading enzyme activity in HEK cells. AID 493087. P14735. activation, % at 5.96 µM. FAbeta-B cleavage, fluorescence polarization; 0% vehicle, 100% cell-free pure enzyme wells. 0.073% of 340,000 active;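 active = activation above the mean of all tested compounds plus 3 SD, set per screening campaign, cut at about 17% in these data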
TbMetRS inhib: blocks T. brucei methionyl-tRNA synthetase activity; 0.4% of 360,000 active; purified T. brucei MetRS, ATP depletion, Kinase-Glo luminescence; inhibition, % at 11.9 µM;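 active = inhibition above a per-plate cutoff of the control wells' mean inhibition plus 3 SD, cut at about 5.5% in these data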;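 also: 0% = DMSO wells median and 100% = median of wells with control inhibitor compound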
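Test system: purified T. brucei MetRS enzyme. Also added: ATP, methionine and E. coli bulk tRNA substrates. Compound: 11.9 µM single point. Schedule: 15 min enzyme-compound preincubation, 2 h reaction, 10 min detection, 25 °C. Signal: luciferase luminescence of residual ATP, Kinase-Glo. Evaluation: percent inhibition versus plate control medians. Controls: DMSO wells, low control.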
HDAC3 inhib: human HDAC3 inhibition | recombinant HDAC3, fluorogenic peptide/trypsin coupled, fluorescence | inhibition, % at 8.3 µM | 0.15% of 320,000 active; in the data active = inhibition above about 26%, passing the limit was not always enough; inconclusive = no clear call, values can overlap the other calls
Yeast superoxide: lowers age-related superoxide in aged yeast cells. S. cerevisiae aged cells, superoxide DHE fluorescence; stronger effect = lower value. superoxide response (% of plate mean), % at 10 µM. 0.18% of 330,000 active;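 active = superoxide response under a set limit, about three screen SD below normal, cut at about 65% in these data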;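 also: yeast aged for seven days with compound at 30 °C before DHE staining; 100% = average MFI of all compound-treated wells on the plate with controls excluded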
IDE inh: cellular human IDE inhibition; HEK cells, FAbetaB cleavage, fluorescence polarization; inhibition, % at 5.59 µM; 0.41% of 320,000 active;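 active = percent inhibition above the average of all tested compounds plus 3 SD, set per screening campaign, cut at about 16% in these data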;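 also: IDE supplied by intact live HEK cells; FP after avidin binding of uncleaved biotin substrate so inhibition keeps polarization high; 0% = DMSO wells and 100% = 60 µM reference IDE inhibitor Ii1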
Tb MetRS conf: confirmation of Trypanosoma brucei MetRS inhibitors. inhibition, % at 11.9 µM. T. brucei MetRS enzyme, luminescence (ATP depletion). shares compounds with TbMetRS inhib. 93% of 1,400 active; in the data active = inhibition above about 7%
Jurkat tox: counter-screen for T. brucei MetRS inhibitors: Jurkat cell cytotoxicity; shares compounds with TbMetRS inhib; Jurkat cells viability, ATP luminescence; inhibition, % at 8.3 µM; 12% of 1,400 active; AID 624413; in the data active = inhibition above about 15%;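 also: 0% = vehicle and 100% = reference inhibitor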
Tb MetRS inh FP: orthogonal test for Trypanosoma brucei MetRS inhibitors; purified T. brucei MetRS, fluorescence polarization; inhibition, % at 11.9 µM; 44% of 1,400 active; shares compounds with TbMetRS inhib; in the data active = inhibition above about 17%;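 also: 0% = vehicle wells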
Active calls of the source: *; u = inconclusive; x = not tested or not shown. An excerpt weighted towards active compounds, which were near 1.4% of everything screened.

SMILES	Efflux pump inh	IDE cell activ	TbMetRS inhib	HDAC3 inhib	Yeast superoxide	IDE inh	Tb MetRS conf	Jurkat tox	Tb MetRS inh FP
COc1ccccc1NC(=O)c1ccc2c(c1)nnn2C	0	4	-1	-5	106	5	x	x	x
c1ccc(CCNc2ccnc3cc4ccccc4cc23)cc1	x	1	84*	x	x	x	92*	81*	83*
CCO[C@H]1OC(C(=O)NCc2nc3ccccc3[nH]2)=C[C@@H](c2ccc(C(F)(F)F)cc2)[C@@H]1CCCO	0	-2	11*	18	102	5	35*	6	12
CC(C)c1ccc(NC(=O)COC(=O)CSc2nnc(N)s2)cc1	0	3	0	-4	121	2	x	x	x
O=C(NCc1nc2ccccc2[nH]1)C1=C[C@@H](c2ccc(Br)cc2)C[C@@H](OCCCCO)O1	0	0	85*	5	92	3	104*	1	106*
Cc1nn(Cc2ccc(Cl)cc2Cl)c(C)c1NC(=O)c1ccc(COc2cc(Cl)ccc2Cl)o1	0	1	-1	-6	84	0	x	x	x
O=C(NCc1nc2ccccc2[nH]1)C1=C[C@@H](c2ccc(Br)cc2)C[C@@H](OCc2ccc(CO)cc2)O1	0	4	79*	2	106	1	101*	4	84*
COc1ccc(CCC(=O)NCCc2nc3ccccc3[nH]2)cc1	0	6	9.4*	-6	100	1	16*	-4	1
COc1ccc(N2CCC(CNC(=O)Nc3ccc(Cl)cc3)C2)cc1 (stereo unspecified)	0	-7	14*	-2	90	3	29*	11	25*
CN(C)CCOCCOc1ccc(Cl)cc1Br	0	1	5.7*	4	116	5	9.5*	4	8
CC(=O)Nc1cccc(NC(=O)C(=O)NCC(c2ccco2)N2CCc3ccccc3C2)c1 (stereo unspecified)	0	4	0	6	99	-8	x	x	x
Cc1ccc[n+](CC(=O)Nc2cc(C(F)(F)F)ccc2Cl)c1	0	-7	0	1	105	2	x	x	x
Oc1c(C=C2N=c3ccccc3=N2)sc(=S)n1-c1ccccc1	0	-1	0	0	133	7	x	x	x
Cc1ccc2c(c1)c1nnc(SCC(=O)Nc3cccc(Cl)c3C)nc1n2CC(=O)O	0	-2	23*	3	110	1	65*	-7	33*
Clc1ccc(/C(Cc2nc3ccccc3[nH]2)=N\Nc2ccccc2)cc1	0	-3	8.6*	-1	98	3	32*	4	17*
NS(=O)(=O)c1ccc(NC(=O)c2c(F)cccc2Cl)cc1	0	0	7.9*	1	104	-1	4	-4	1
CC1(C(=O)NS(=O)(=O)c2ccc3c(c2)CCO3)CCN1C(=O)COc1ccc(Cl)cc1 (stereo unspecified)	x	x	0	x	x	x	x	x	x
Cc1cccc(NS(=O)(=O)c2ccc3nc(-c4ccccc4)[nH]c3c2)c1C	-1	3	27*	-12	109	6	40*	3	30*
NC(=O)N(N)c1nc(N2CCCC2)nc(N2CCCC2)n1	0	5	-1	9	94	-3	x	x	x
COc1ccc([C@H]2CN(c3ccc(OC)cc3)C(=O)[C@@H]2CC(=O)Nc2ccc(Br)cc2)cc1	x	x	8.6*	x	x	x	19*	10	8
